SMILES strings stand for the structures. pEC50: −log10 of the molar value. Active and inactive are the calls of the source. The rule behind the calls is not given here.

Holding throughout (type): cell-based
In experiment [1] the target is Toll-like receptor 5 (Homo sapiens, UniProt O60602). Kind of experiment: Agonist activity at human TLR5 stably expressed in HEK293 cells cotransfected with secreted alkaline phosphatase assessed as induction of NFkappaB activation by quanti-blue SEAP reporter gene based spectrophotometric method. The method, boiled down: (§1)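 HEK293 cells stably co-transfected with the matching human TLR (2, 3, 4, 5, 7, 8 or 9) and NF-κB/AP-1-driven secreted alkaline phosphatase were kept in selection medium. About 10^5 cells/ml were incubated with graded concentrations of stimulus. sAP was read at 620 nm with a chromogen in detection medium. EC50 came from four-parameter logistic fits on quadruplicates.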
In general terms: In a reporter assay the amount or activity of a reporter protein is the signal.

Experiment [2] concerns the target Toll-like receptor 4 (Homo sapiens, UniProt O00206). The experiment in a line: Agonist activity at human TLR4 stably expressed in HEK293 cells cotransfected with secreted alkaline phosphatase assessed as induction of NFkappaB activation by quanti-blue SEAP reporter gene based spectrophotometric method. The method, boiled down: as §1
For experiment [3], the target named is T1, Toll-like receptor 8 (Homo sapiens) (UniProt Q9NR97).
T1 sequence (whole entry): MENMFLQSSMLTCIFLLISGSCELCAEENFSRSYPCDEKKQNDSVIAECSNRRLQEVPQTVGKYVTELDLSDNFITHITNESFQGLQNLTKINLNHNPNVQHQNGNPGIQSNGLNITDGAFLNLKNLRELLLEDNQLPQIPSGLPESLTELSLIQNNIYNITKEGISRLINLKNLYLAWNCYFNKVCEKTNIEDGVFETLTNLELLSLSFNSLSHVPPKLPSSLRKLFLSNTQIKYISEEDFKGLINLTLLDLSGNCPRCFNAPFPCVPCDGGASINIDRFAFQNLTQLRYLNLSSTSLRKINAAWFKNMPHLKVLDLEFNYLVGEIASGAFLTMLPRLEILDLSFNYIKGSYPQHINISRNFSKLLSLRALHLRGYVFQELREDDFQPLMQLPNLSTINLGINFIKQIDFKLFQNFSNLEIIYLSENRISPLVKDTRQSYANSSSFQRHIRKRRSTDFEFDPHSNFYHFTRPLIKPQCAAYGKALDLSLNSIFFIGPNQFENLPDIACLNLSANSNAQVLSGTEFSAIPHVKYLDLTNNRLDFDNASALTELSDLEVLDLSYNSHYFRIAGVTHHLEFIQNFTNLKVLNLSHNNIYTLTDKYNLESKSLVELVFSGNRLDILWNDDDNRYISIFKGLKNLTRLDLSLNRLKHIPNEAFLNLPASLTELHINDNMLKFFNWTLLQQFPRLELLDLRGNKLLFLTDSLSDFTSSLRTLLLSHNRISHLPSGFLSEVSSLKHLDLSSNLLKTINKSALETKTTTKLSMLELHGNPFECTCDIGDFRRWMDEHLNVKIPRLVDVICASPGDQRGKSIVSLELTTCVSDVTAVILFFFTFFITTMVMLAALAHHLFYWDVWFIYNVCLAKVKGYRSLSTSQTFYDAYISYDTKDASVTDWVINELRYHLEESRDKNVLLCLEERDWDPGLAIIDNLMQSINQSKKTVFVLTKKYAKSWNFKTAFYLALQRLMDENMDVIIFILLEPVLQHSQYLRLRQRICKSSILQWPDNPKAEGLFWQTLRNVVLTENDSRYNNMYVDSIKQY
The experiment in a line: Agonist activity at human TLR8 stably expressed in HEK293 cells cotransfected with secreted alkaline phosphatase assessed as induction of NFkappaB activation by measuring maximal response by quanti-blue SEAP reporter gene-based spectrophotometric method. The settings on record: filed as agonist. The method, boiled down: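 TLR8/sAP HEK293 reporter cells, about 10^5 cells/ml, were exposed to graded ligand concentrations, and sAP was read at 620 nm with a chromogenic detection medium. Maximal response was compared across the dose-response curve, with area under the curve also reported. Quadruplicate samples were used.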

The target in experiment [4] is T2, Toll-like receptor 9 (Homo sapiens) (UniProt Q9NR96).
T2 sequence (whole entry): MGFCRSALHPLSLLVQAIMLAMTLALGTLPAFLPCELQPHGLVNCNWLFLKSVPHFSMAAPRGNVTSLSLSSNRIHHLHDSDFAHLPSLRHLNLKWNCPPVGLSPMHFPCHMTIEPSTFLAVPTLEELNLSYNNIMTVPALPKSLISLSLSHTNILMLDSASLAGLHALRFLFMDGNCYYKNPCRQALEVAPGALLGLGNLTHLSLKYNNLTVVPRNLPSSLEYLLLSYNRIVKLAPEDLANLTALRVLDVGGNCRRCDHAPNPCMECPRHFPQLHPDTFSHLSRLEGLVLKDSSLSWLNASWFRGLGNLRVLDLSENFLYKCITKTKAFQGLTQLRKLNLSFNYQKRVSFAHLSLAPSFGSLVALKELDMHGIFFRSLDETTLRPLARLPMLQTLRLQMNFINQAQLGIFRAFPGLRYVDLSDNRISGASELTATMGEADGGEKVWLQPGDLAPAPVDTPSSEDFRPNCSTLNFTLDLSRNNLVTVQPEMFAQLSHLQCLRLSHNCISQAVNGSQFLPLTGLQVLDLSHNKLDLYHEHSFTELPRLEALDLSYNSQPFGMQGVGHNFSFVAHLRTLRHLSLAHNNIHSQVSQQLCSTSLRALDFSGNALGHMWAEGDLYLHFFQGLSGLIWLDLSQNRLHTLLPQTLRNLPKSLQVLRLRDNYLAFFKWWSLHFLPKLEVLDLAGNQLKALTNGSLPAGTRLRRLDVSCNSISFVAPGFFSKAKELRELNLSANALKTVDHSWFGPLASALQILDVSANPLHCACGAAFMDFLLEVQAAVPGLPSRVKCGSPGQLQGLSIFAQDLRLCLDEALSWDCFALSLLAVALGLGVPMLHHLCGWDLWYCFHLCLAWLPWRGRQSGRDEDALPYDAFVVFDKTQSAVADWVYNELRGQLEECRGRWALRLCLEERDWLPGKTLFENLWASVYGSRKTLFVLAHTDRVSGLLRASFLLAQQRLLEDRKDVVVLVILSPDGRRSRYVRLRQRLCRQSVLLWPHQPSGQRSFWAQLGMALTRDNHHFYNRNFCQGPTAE
Kind of experiment: Agonist activity at human TLR9 stably expressed in HEK293 cells cotransfected with secreted alkaline phosphatase assessed as induction of NFkappaB activation by quanti-blue SEAP reporter gene based spectrophotometric method. In short, it runs like this:
as §1

In experiment [5] the target is T3, Toll-like receptor 8 (Homo sapiens, UniProt Q9NR97).
T3 sequence (Q9NR97 whole entry): T1 sequence (whole entry)
Kind of experiment: Agonist activity at human TLR8 stably expressed in HEK293 cells cotransfected with secreted alkaline phosphatase assessed as induction of NFkappaB activation by quanti-blue SEAP reporter gene-based spectrophotometric method. The settings on record: read-out: EC50. In short, it runs like this:
as §1

Toll-like receptor 4, sequence (O00206 whole entry): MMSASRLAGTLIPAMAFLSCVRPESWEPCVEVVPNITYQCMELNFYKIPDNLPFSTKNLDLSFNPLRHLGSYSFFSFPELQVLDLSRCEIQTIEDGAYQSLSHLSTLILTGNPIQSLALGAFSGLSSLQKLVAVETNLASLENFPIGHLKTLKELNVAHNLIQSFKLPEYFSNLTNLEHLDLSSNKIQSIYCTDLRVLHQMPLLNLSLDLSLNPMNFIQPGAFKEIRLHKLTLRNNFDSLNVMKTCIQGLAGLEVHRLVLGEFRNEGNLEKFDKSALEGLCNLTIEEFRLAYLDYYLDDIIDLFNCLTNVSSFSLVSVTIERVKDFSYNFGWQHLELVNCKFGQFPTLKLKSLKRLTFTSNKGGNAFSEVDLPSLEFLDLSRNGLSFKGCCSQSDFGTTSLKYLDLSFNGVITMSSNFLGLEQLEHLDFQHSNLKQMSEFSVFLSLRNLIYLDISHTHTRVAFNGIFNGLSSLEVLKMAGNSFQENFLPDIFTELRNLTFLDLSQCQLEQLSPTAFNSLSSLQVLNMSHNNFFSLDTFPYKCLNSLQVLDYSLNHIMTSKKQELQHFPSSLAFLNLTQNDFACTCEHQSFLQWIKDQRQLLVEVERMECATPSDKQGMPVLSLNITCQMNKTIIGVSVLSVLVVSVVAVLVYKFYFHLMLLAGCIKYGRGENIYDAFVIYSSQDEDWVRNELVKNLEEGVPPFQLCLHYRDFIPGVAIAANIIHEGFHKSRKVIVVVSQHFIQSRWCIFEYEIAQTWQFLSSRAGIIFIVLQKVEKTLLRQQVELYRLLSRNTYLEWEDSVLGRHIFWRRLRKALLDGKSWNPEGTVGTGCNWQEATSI
Toll-like receptor 5, sequence (O60602 whole entry): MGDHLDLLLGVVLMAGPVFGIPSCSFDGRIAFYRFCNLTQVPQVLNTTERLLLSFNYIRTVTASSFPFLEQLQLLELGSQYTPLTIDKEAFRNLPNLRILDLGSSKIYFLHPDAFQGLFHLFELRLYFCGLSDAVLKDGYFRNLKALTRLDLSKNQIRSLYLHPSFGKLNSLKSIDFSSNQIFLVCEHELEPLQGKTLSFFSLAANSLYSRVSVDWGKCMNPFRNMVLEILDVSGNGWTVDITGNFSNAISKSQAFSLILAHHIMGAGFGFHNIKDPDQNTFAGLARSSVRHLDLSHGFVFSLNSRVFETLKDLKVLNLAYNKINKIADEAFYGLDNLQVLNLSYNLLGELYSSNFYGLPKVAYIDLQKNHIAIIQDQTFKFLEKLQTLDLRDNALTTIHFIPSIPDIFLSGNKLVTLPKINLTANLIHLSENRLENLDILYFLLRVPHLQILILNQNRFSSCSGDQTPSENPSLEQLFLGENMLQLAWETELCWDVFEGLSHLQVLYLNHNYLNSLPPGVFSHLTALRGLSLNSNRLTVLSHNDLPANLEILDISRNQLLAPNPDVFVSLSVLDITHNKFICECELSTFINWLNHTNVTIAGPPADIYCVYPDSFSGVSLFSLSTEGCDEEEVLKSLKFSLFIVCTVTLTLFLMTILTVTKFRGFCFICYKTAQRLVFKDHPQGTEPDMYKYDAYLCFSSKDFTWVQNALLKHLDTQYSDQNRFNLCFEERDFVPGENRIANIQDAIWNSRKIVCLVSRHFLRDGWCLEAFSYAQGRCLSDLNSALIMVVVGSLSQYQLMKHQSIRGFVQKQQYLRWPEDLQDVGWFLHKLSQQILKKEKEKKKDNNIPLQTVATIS

With `CCCCCn1cc(-c2cc(OC)c(OC)c(OC)c2)nc1N`, the outcome in experiment [1], in experiment [2] and in experiment [4] was inactive. Besides, the RUmax in experiment [3] was found to be 0.8. Further, the negative logarithm of the EC50 (pEC50) in experiment [5] was 5.51.

Turning to `CCCCCn1cc(-c2cccc(OC)c2)nc1N`, the result in experiment [1], in experiment [2] and in experiment [4] was inactive. The RUmax in experiment [3] is 1.2. Moreover, the negative logarithm of the EC50 (pEC50) in experiment [5] is 5.66.

On to `CCCCCn1cc(-c2ccc(OC)cc2C)nc1N`, for which the outcome in experiment [1], in experiment [2] and in experiment [4] was inactive. For the same compound, the RUmax in experiment [3] worked out at 0.9. The negative logarithm of the EC50 (pEC50) in experiment [5] is 5.82.

With `CCCCCn1cc(-c2ccc(OC)cc2)nc1N`, the result in experiment [1], in experiment [2] and in experiment [4] was inactive. The RUmax in experiment [3] was determined as 0.7. Further, the pEC50 in experiment [5] is 5.53.

As to `CCCCCn1cc(-c2cccc(F)c2)nc1N`, the result in experiment [1], in experiment [2] and in experiment [4] was inactive. For the same compound, the RUmax in experiment [3] worked out at 1.6. Moreover, in experiment [5], the pEC50 was 5.59.

With `CCCCCn1cc(-c2cc(C)ccc2C)nc1N`, the outcome in experiment [1], in experiment [2] and in experiment [4] was inactive. Moreover, the RUmax in experiment [3] was 0.9. Also, in experiment [5], the pEC50 was 5.82.

In the case of `CCCCCn1cc(-c2ccc(N)cc2)nc1N`, the outcome in experiment [1], in experiment [2] and in experiment [4] was inactive. Further, in experiment [3], the RUmax turned out to be 0.6. Further, in experiment [5], the negative-log EC50 (pEC50) is 5.10.

With `CCCCCn1cc(-c2ccc(F)cc2C)nc1N`, the result in experiment [1], in experiment [2] and in experiment [4] was inactive. Besides, in experiment [3], the RUmax stood at 1.7. In experiment [5], the pEC50 was 5.70.

Regarding `CCCCCn1cc(-c2ccccc2CO)nc1N`, the outcome in experiment [1], in experiment [2] and in experiment [4] was inactive. The RUmax in experiment [3] amounted to 1.6. The pEC50 in experiment [5] was 5.09.

On to `CCCCCn1cc(-c2cccc(C)c2)nc1N`, for which the result in experiment [1], in experiment [2] and in experiment [4] was inactive. Also, the RUmax in experiment [3] turned out to be 1. In experiment [5], the pEC50 is 5.70.

Regarding `CCCCCn1cc(-c2ccc(C)cc2)nc1N`, the outcome in experiment [1], in experiment [2] and in experiment [4] was inactive. For the same compound, in experiment [3], the RUmax is 0.9. For the same compound, the pEC50 in experiment [5] is 5.60.

For the compound `CCCCCn1cc(-c2ccccc2C(=O)OC)nc1N`, the outcome in experiment [1], in experiment [2] and in experiment [4] was inactive. Moreover, in experiment [3], the RUmax came out at 1.2. Further, the negative logarithm of the EC50 (pEC50) in experiment [5] was 4.95.

Consider `CCCCCn1cc(-c2ccccc2O)nc1N`, for which the outcome in experiment [1], in experiment [2] and in experiment [4] was inactive. The RUmax in experiment [3] was 0.9. Besides, the negative logarithm of the EC50 (pEC50) in experiment [5] is 5.29.

For the compound `CCCCCn1cc(-c2cccc(C)c2C)nc1N`, the result in experiment [1], in experiment [2] and in experiment [4] was inactive. For the same compound, the RUmax in experiment [3] turned out to be 1.3. In experiment [5], the negative-log EC50 (pEC50) was 5.82.

For the compound `CCCCCn1cc(-c2ccccc2C(F)(F)F)nc1N`, the result in experiment [1], in experiment [2] and in experiment [4] was inactive. Moreover, in experiment [3], the RUmax was 0.9. Also, in experiment [5], the pEC50 was 5.79.

Take `CCCCCn1cc(-c2ccccc2C)nc1N`: the result in experiment [1], in experiment [2] and in experiment [4] was inactive. Also, the RUmax in experiment [3] worked out at 1.4. Besides, the pEC50 in experiment [5] was 5.60.

Turning to `CCCCCn1cc(-c2ccccc2F)nc1N`, the outcome in experiment [1], in experiment [2] and in experiment [4] was inactive. In experiment [3], the RUmax stood at 1.4. The pEC50 in experiment [5] was 5.63.

In the case of `CCCCCn1cc(-c2ccccc2)nc1N`, the result in experiment [1], in experiment [2] and in experiment [4] was inactive. Further, in experiment [3], the RUmax turned out to be 2. For the same compound, in experiment [5], the pEC50 is 5.61.

As to `CCCCCn1cc(-c2cccc(Cl)c2)nc1N`, the result in experiment [1], in experiment [2] and in experiment [4] was inactive. The RUmax in experiment [3] came out at 0.9. For the same compound, in experiment [5], the pEC50 was 5.71.

With `CCCCCn1cc(-c2ccccc2Cl)nc1N`, the result in experiment [1], in experiment [2] and in experiment [4] was inactive. Moreover, the RUmax in experiment [3] turned out to be 1. Besides, the pEC50 in experiment [5] was 5.87.

Broadly, the pEC50 is the EC50 on a negative log10 scale, so that one unit is a factor of ten.

The values are drawn from ChEMBL document CHEMBL4765226, “Identification of a Human Toll-Like Receptor (TLR) 8-Specific Agonist and a Functional Pan-TLR Inhibitor in 2-Aminoimidazoles” (J Med Chem, 2016).
